# Compound activity: PubChem BioAssay, several laboratories
# Only some compounds are listed: those with a hit (about 2.4% of all), similar ones and a draw of the others.
# TNF death inh: TNF-alpha cell death inhibition in Jurkat FADD-/- cells. activation (protection from cell death), % at 10 µM. Jurkat FADD-/- TNF necroptosis rescue, ATP luminescence, 24 h; 0 = TNF only, 100 = no-TNF cells. actives 0.068% (n = 220,000). AID 463075;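 active means activation, meaning protection from cell death, of at least 50% relative to plate controls; inactive means activation below 50%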;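 further: necroptosis triggered by 40 ng/mL TNF-alpha added together with compound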
# Mdm2 ligase inh: blocks human Mdm2 ubiquitin ligase activity. Q00987. cell-based MDM2 ubiquitination luciferase reporter, 2 h; 0 = plate control, 100 = twice control, blank-subtracted. signal enhancement, % at 5 µM. actives 0.11% (n = 210,000). AID 1230;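 active means signal enhancement of 30% or more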;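 further: luminescence tracks abundance of the self-degrading MDM2-luciferase fusion protein; higher signal means inhibition of MDM2 E3 ligase activity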
# Target sequence (Q00987 whole entry, looked up, the tested form may be a part): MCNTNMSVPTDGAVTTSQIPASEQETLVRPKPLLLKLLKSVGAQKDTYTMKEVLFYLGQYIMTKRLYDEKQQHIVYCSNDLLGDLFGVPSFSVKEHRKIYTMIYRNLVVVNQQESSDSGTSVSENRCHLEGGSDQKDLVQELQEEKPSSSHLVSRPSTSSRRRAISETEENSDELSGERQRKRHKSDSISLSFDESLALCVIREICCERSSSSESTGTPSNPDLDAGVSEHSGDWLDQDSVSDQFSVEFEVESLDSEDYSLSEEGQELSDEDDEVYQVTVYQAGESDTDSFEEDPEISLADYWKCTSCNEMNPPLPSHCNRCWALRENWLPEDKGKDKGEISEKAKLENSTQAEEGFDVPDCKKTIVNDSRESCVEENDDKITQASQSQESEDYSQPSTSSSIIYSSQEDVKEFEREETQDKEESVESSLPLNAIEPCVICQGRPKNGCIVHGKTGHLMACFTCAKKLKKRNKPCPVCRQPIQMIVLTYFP
#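 test system = mammalian cells stably expressing self-ubiquitinating, self-degrading MDM2 E3–luciferase fusion | quantity = 2000 cells/well | incubation = cell settling 4 h, compound treatment 2 h, both 37 °C | signal = luminescence with SteadyLite reagent, 15 min at room temperature | evaluation = % enhancement relative to plate controls after blank subtraction | benchmarks = plate controls and plate blanks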
# Autophagy mod: autophagy modulation, high-content screen | AID 463193 | MEF GFP-LC3 puncta imaging; test concentration mostly 10 µM | calls only at 10 µM (by protocol) | actives 0.98% (n = 190,000);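 active means percentage of spot-positive cells more than 3 SD above its plate mean, without a fluorescence outlier flag or 80% toxicity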;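 further: spot-positive cell cutoff set from DMSO-treated cells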
# Hck-Nef inh: inhibitors of human Hck kinase activated by Nef | P08631 | Recombinant Hck-YEEI plus Nef, Z-Lyte FRET kinase assay | inhibition, % at 20 µM | actives 0.68% (n = 220,000);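 active means Hck-Nef kinase inhibition above about 50%, limit read from the data; inactive means inhibition below that limit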;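 further: 0% = DMSO with Hck plus Nef and 100% = Hck alone without Nef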
# Dynein transport: dynein cargo transport inhibition; 3617.4 mouse cells, GR-EGFP nuclear translocation imaging; test concentration mostly 20 µM; stimulated with dexamethasone, 1 µM; stronger effect = lower value; z-score, hits read low; actives 0.47% (n = 220,000); AID 1381;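 active means plate z-score of nuclear minus cytoplasmic receptor signal below a set negative limit, without overly bright fluorescence or cell loss, cut at about -3.5 in these data, passing the limit was not always enough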;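 further: z-score of nuclear minus cytoplasmic ring GR-EGFP intensity difference per well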
#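 Buffer or medium: tet-free medium with charcoal-stripped serum / Also added: dexamethasone agonist, 1.0 µM final, for 30 min / Timing: induction 48 h, compound 1 h, agonist 30 min / Measured by: high-content fluorescence imaging after fixation / Read-out: nuclear-to-cytoplasmic GR-EGFP distribution per well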
# zVAD death inh: L929 zVAD cell death inhibition; L929 zVAD necroptosis rescue, ATP luminescence, 24 h; with zVAD 60 µM; viability rescue, % at 10 µM; actives 0.38% (n = 220,000); AID 1377;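 active means activation, scaled between plate controls, above about 75%, limit read from the data; inactive means activation under that limit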;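 further: 0% = zVAD with DMSO and 100% = DMSO alone without zVAD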
# zVAD necrop conf: confirmed blocker of zVAD induced death in L929 cells; shares compounds with zVAD death inh; L929 zVAD-induced necroptosis rescue, ATP luminescence, 24 h; activation (protection from necroptosis), % at 10 µM; actives 16% (n = 760);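 active means mean protection from necroptosis of at least 50% over duplicate tests; inactive means mean protection below 50%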;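 further: 0% = cells with zVAD alone and 100% = vehicle cells without zVAD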
# * = called active by the depositor; i = inactive; . = no result given; + = active, no number; ! = not active in a repeat.
SMILES,TNF death inh,Mdm2 ligase inh,Autophagy mod,Hck-Nef inh,Dynein transport,zVAD death inh,zVAD necrop conf
Cc1ccc(-n2c(=O)c3cc4c(=O)n(-c5ccc(C)c(C)c5)c(=O)c4c(C(=O)c4ccc(C(=O)O)cc4)c3c2=O)cc1C,2,.,.,92*,2.1,0,.
O=C(CN1CCOCC1)Nc1nc2ccc(Br)cc2s1,4,-5,i,-10,0.11,77*,16
COc1cc2[nH]c3c(Cl)ncnc3c2cc1OC,2,-18,i,9,-0.39,77*,13
CCCN1C(=O)/C(=C/c2ccc(C)s2)NC1=S,30,-4,i,6,0.0059,92*,87*
O=C(COc1ccc(/C=N/NC(=O)C(=O)N2CCCCCC2)cc1)Nc1ccccc1Cl,0,-12,i,1,-0.25,78*,45
CC(=O)Nc1cc(-c2ccc(Cl)cc2)[nH]n1,0,-15,i,18,1.2,87*,37
Cc1ccc(Nc2nc(-c3ccc(O)c(O)c3)cs2)nc1,-7,-5,i,36,-3.2,79*,38
O=C(Nc1nccs1)c1ccc(N2C(=O)[C@@H]3[C@H](C2=O)[C@H]2C=C[C@@H]3C2)cc1,17,-10,.,30,-0.29,79*,2
C=CCn1c(C(CCCC)CC(C)O)n[nH]c1=S (configuration not stated),1,-7,i,0,0.77,1,.
C(=N\Nc1nc2ccccc2[nH]1)/c1ccc2c(c1)OCO2,19,-10,i,-9,1.4,79*,9
Cc1ccc(S(=O)(=O)c2cc3cc(Br)ccc3oc2=O)cc1,2,-8,i,3,-0.91,1,.
O=C(Nc1ccc(Cl)cc1)Nc1cnccn1,0,-3,i,26,-0.75,76*,7
CCC(C)n1c(=N)c(C#N)cc2c(=O)n3cccc(C)c3nc21 (configuration not stated),0,3,i,40,0.49,69,.
Cc1cnc(NC(=O)c2cc3ccccc3o2)s1,10,-55,i,23,-0.38,81*,0
C/C(=N\NC(=S)NC1CCCCC1)c1cccc(Br)c1,0,-9,i,-2,2.9,0,.
CCOc1ccccc1NC(=O)Nc1cnccn1,-2,-4,i,22,-0.59,80*,2
CN1C(=O)C(c2nnc(Nc3cccc4ccccc34)s2)C2CC1(C)Oc1ccccc12 (configuration not stated),3,-6,i,-2,0.017,1,.
O=C(Nc1ccc(Cl)c(Cl)c1)Nc1cc(C(=O)NC2CC2)ccc1Cl,7,-15,i,1,0.14,8,.
O=S(=O)(c1cccs1)N1CCN(c2ccc(O)cc2)CC1,-16,-6,.,2,-0.36,1,.
COc1ccc(N2CCN(C(CNC(=O)C(=O)NCCCn3ccnc3)c3ccco3)CC2)cc1 (configuration not stated),1,-25,i,23,-0.6,-1,.
CC(=O)Nc1ccc(Sc2ncccc2C(=O)Nc2ccc(OC(F)(F)F)cc2)cn1,-11,-6,i,1,0.3,80*,77*
O=[N+]([O-])c1ccc(/C=N/Nc2ncc(-c3ccccc3)cn2)cc1,1,-1,i,24,0.048,79*,2
Cc1ccc(C)c2[nH]c(=O)c(CN(CCN3CCCC3)C(=O)Nc3cccc(Cl)c3)cc12,-1,-3,+,-1,-2.3,5,.
CCc1c(C)c(C#N)c2nc3ccccc3n2c1-n1nc(C)cc1C,-1,-5,i,0,-0.42,.,.
CN(c1cccc(NC(=O)c2ccc(C(C)(C)C)cc2)c1)S(C)(=O)=O,-2,-16,i,3,-0.16,77*,36
SMILES,TNF death inh,Mdm2 ligase inh,Autophagy mod,Hck-Nef inh,Dynein transport,zVAD death inh,zVAD necrop conf
C#Cc1ccc([C@H]2C=C(C(=O)N3CCN(Cc4ccc5c(c4)OCO5)CC3)O[C@@H](OCc3ccc(CO)cc3)C2)cc1,0,.,i,8,-0.28,1,.
CCNc1nc(SCC(=O)OC)nc(N(C)C)n1,1,-17,i,27,0.0043,2,.
CC1(C)Cc2c(c(-c3ccco3)nc3sc4c(NCCO)ncnc4c23)CO1,-10,3,i,37,1.5,19,.
O=C(Nc1ccccc1)Nc1ccccn1,1,-6,i,10,0.29,77*!,3
Cc1ccc(NC(=O)Nc2ccc3c(c2)OCO3)nc1,7,-5,i,-28,1.1,77*,1
CC(=O)Nc1ccc(S(=O)(=O)NCC(=O)OCC(=O)N2CCCc3ccccc32)cc1,2,-8,i,-30,0.34,1,.
CCn1c2ccccc2c(=O)c2ccccc21,0,-18,i,142*,0.71,80*,2
CCN(CC)C(=O)COc1ccc2oc(-c3ccco3)cc(=O)c2c1,2,-18,i,14,-0.78,0,.
NC(=O)CNC1CC(=O)N(CCc2ccccc2)C1=O (configuration not stated),-1,-16,i,-28,0.077,0,.
Cc1cccn2cc(-c3ccc(S(=O)(=O)N4CCOCC4)cc3)nc12,0,-8,i,-1,1.4,-1,.
O=C(Nc1cnccn1)Nc1ccccc1Cl,-2,-3,i,25,-0.86,79*,2
Cc1cccc(NC(=S)NC(=O)/C=C/c2ccco2)c1,-5,-12,+,14,-0.16,0,.
CC(=O)Nc1ccc(/C=N/Nc2nc3ccccc3[nH]2)cc1,-3,-12,i,0,-0.23,88*,2
Cc1cc(NC(=O)CCCn2nc([N+](=O)[O-])cc2C)no1,2,4,i,17,-1.3,6,.
O=C(NC1CCCCCCC1)c1cc(COc2ccc3ncccc3c2)on1,-6,-33,i,1,0.21,76*,0
C=C1C(=O)O[C@@H]2[C@H]1[C@@H](OC(=O)/C(C)=C/C)C/C(C)=C\C(=O)/C=C(\C)[C@@H]2O,2,21,.,26,-3.3,84*,5
CCc1ccc2oc(-c3cc(N)cc(C)c3O)nc2c1,-15,-21,+,0,-0.74,0,.
CN1CCN(c2ccc(C(=O)c3ccc(Br)cc3)cc2[N+](=O)[O-])CC1,2,3,i,24,-0.97,64,.
N#C/C(=C\c1ccc([N+](=O)[O-])o1)C(=O)Nc1ccc(F)cc1,-12,-1,i,40,-0.61,0,.
Cc1nc2ccc(S(=O)(=O)Nc3cccc(-c4nc5cccnc5s4)c3)cc2s1,-1,.,i,-9,1.5,.,.
COCC(=O)n1nc(-c2ccccc2)nc1NCc1ccccc1,5,-23,i,-6,1.6,86*,1
O=S(=O)(CCSc1nc2ccccc2s1)c1nc2ccccc2s1,-12,-25,i,-2,-0.55,0,.
